# Tested on: Japanese patients with RET-rearranged NSCLC
# Test: ALL-RET phase 1/2 trial: safety
# Type: in vivo, human
# Procedure, shortened: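 Adverse events were graded by NCI CTCAE v4.0, with causal relation to treatment recorded separately. Dose finding used a 3+3 de-escalation design with 3–6 patients per cohort. DLT was evaluated over the first 21-day cycle and defined as grade ≥4 thrombopenia, grade ≥3 febrile neutropenia, grade ≥4 neutropenia lasting ≥4 days, or grade ≥3 non-hematologic toxicity, with specified exceptions. Follow-up ran until January 2019.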
smiles,measurement,setting,value
CCc1cc2c(cc1N1CCC(N3CCOCC3)CC1)C(C)(C)c1[nH]c3cc(C#N)ccc3c1C2=O [alectinib],grade 4 AEs,450 mg BID,no grade 4 AEs were observed
same,"Aspartate aminotransferase increase, any grade, number (total)",450 mg BID (N=28),9
same,"Aspartate aminotransferase increase, any grade, number [causally related]",450 mg BID (N=28),7
same,"Aspartate aminotransferase increase, any grade, percent (total)",450 mg BID (N=28),32.1%
same,"Aspartate aminotransferase increase, any grade, percent [causally related]",450 mg BID (N=28),25.0%
same,"Aspartate aminotransferase increase, grade 1–2, number (total)",450 mg BID (N=28),9
same,"Aspartate aminotransferase increase, grade 1–2, number [causally related]",450 mg BID (N=28),7
same,"Aspartate aminotransferase increase, grade 3, number",450 mg BID (N=28),0
same,"Aspartate aminotransferase increase, grade 4, number",450 mg BID (N=28),0
same,"Bilirubin increase, any grade, number (total)",450 mg BID (N=28),6 [6]
same,"Bilirubin increase, any grade, number [causally related]",450 mg BID (N=28),6 [6]
same,"Bilirubin increase, any grade, percent",450 mg BID (N=28),21.4%
same,"Bilirubin increase, grade 1–2, number (total)",450 mg BID (N=28),5 [5]
same,"Bilirubin increase, grade 1–2, number [causally related]",450 mg BID (N=28),5 [5]
same,"Bilirubin increase, grade 3, number (total)",450 mg BID (N=28),1 [1]
same,"Bilirubin increase, grade 3, number [causally related]",450 mg BID (N=28),1 [1]
same,"Bilirubin increase, grade 4, number",450 mg BID (N=28),0
same,"Constipation, any grade, number [causally related]",450 mg BID (N=28),12
same,"Constipation, any grade, percent (total)",450 mg BID (N=28),57.1%
same,"Constipation, any grade, percent [causally related]",450 mg BID (N=28),42.9%
same,"Constipation, grade 1–2, number (total)",450 mg BID (N=28),16
same,"Constipation, grade 1–2, number [causally related]",450 mg BID (N=28),12
same,"Constipation, grade 3, number",450 mg BID (N=28),0
same,"Constipation, grade 4, number",450 mg BID (N=28),0
same,"Creatine phosphokinase increase, any grade, number (total)",450 mg BID (N=28),13 [13]
same,"Creatine phosphokinase increase, any grade, number [causally related]",450 mg BID (N=28),13 [13]
same,"Creatine phosphokinase increase, any grade, percent",450 mg BID (N=28),46.4%
same,"Creatine phosphokinase increase, grade 1–2, number (total)",450 mg BID (N=28),12 [12]
same,"Creatine phosphokinase increase, grade 1–2, number [causally related]",450 mg BID (N=28),12 [12]
same,"Creatine phosphokinase increase, grade 3, number (total)",450 mg BID (N=28),1 [1]
same,"Creatine phosphokinase increase, grade 3, number [causally related]",450 mg BID (N=28),1 [1]
same,"Creatine phosphokinase increase, grade 4, number",450 mg BID (N=28),0
same,"Creatinine increase, any grade, number (total)",450 mg BID (N=28),8 [8]
same,"Creatinine increase, any grade, number [causally related]",450 mg BID (N=28),8 [8]
same,"Creatinine increase, any grade, percent",450 mg BID (N=28),28.6%
same,"Creatinine increase, grade 1–2, number (total)",450 mg BID (N=28),8 [8]
same,"Creatinine increase, grade 1–2, number [causally related]",450 mg BID (N=28),8 [8]
same,"Creatinine increase, grade 3, number",450 mg BID (N=28),0
same,"Creatinine increase, grade 4, number",450 mg BID (N=28),0
same,"Diarrhea, any grade, number (total)",450 mg BID (N=28),3
same,"Diarrhea, any grade, number [causally related]",450 mg BID (N=28),2
same,"Diarrhea, any grade, percent (total)",450 mg BID (N=28),10.7%
same,"Diarrhea, any grade, percent [causally related]",450 mg BID (N=28),7.1%
same,"Diarrhea, grade 1–2, number (total)",450 mg BID (N=28),2 [2]
same,"Diarrhea, grade 1–2, number [causally related]",450 mg BID (N=28),2 [2]
same,"Diarrhea, grade 3, number (total)",450 mg BID (N=28),1
same,"Diarrhea, grade 3, number [causally related]",450 mg BID (N=28),0
same,"Diarrhea, grade 4, number",450 mg BID (N=28),0
same,"Hyponatraemia, any grade, number (total)",450 mg BID (N=28),1 [1]
same,"Hyponatraemia, any grade, number [causally related]",450 mg BID (N=28),1 [1]
same,"Hyponatraemia, any grade, percent",450 mg BID (N=28),3.6%
same,"Hyponatraemia, grade 1–2, number",450 mg BID (N=28),0
same,"Hyponatraemia, grade 3, number (total)",450 mg BID (N=28),1 [1]
same,"Hyponatraemia, grade 3, number [causally related]",450 mg BID (N=28),1 [1]
same,"Hyponatraemia, grade 4, number",450 mg BID (N=28),0
same,"Neutropenia, any grade, number (total)",450 mg BID (N=28),1 [1]
same,"Neutropenia, any grade, number [causally related]",450 mg BID (N=28),1 [1]
same,"Neutropenia, any grade, percent",450 mg BID (N=28),3.6%
same,"Neutropenia, grade 1–2, number",450 mg BID (N=28),0
same,"Neutropenia, grade 3, number (total)",450 mg BID (N=28),1 [1]
same,"Neutropenia, grade 3, number [causally related]",450 mg BID (N=28),1 [1]
same,"Neutropenia, grade 4, number",450 mg BID (N=28),0
same,"Pneumonitis, any grade, percent (total)",450 mg BID (N=28),3.6%
same,"Pneumonitis, any grade, percent [causally related]",450 mg BID (N=28),0.0%
same,"Pneumonitis, grade 1–2, number",450 mg BID (N=28),0
same,"Pneumonitis, grade 3, number (total)",450 mg BID (N=28),1 [1]
same,"Pneumonitis, grade 3, number [causally related]",450 mg BID (N=28),1 [1]
same,"Pneumonitis, grade 4, number",450 mg BID (N=28),0
same,"Constipation, any grade, number (total)","450 mg BID (N=28; phase 1 N=3, phase 2 N=25)",16
same,dose reduction due to toxicity,"450 mg BID, 28 patients",no patients required a dose reduction
same,patients whose treatment was discontinued due to pneumonitis,"450 mg BID, out of 28 patients",1
same,"Alkaline phosphatase increase, any grade, number (total)",600 mg BID (N=6),2 [2]
same,"Alkaline phosphatase increase, any grade, number [causally related]",600 mg BID (N=6),2 [2]
same,"Alkaline phosphatase increase, any grade, percent",600 mg BID (N=6),33.3%
same,"Alkaline phosphatase increase, grade 1–2, number (total)",600 mg BID (N=6),1[1]
same,"Alkaline phosphatase increase, grade 1–2, number [causally related]",600 mg BID (N=6),1[1]
same,"Alkaline phosphatase increase, grade 3, number (total)",600 mg BID (N=6),1[1]
same,"Alkaline phosphatase increase, grade 3, number [causally related]",600 mg BID (N=6),1[1]
same,"Alkaline phosphatase increase, grade 4, number",600 mg BID (N=6),0
same,"Cholangitis, any grade, number (total)",600 mg BID (N=6),1 [1]
same,"Cholangitis, any grade, number [causally related]",600 mg BID (N=6),1 [1]
same,"Cholangitis, any grade, percent",600 mg BID (N=6),16.7%
same,"Cholangitis, grade 1–2, number",600 mg BID (N=6),0
same,"Cholangitis, grade 3, number (total)",600 mg BID (N=6),1 [1]
same,"Cholangitis, grade 3, number [causally related]",600 mg BID (N=6),1 [1]
same,"Cholangitis, grade 4, number",600 mg BID (N=6),0
same,"Constipation, any grade, number (total)",600 mg BID (N=6),4 [4]

# Source: PMC7867784 (Translational Lung Cancer Research, 2021)
